Several values for one entry are separate records, joined by “and”; a condition that tells them apart may be missing. Equal values may be shown once.
Test system: Fibroblast
Assay: Multiplex assay against human fibroblast
Type: toxicity, cell-based
Procedure, shortened: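 At seeding, live cells were stained with Hoechst33342, BioTracker Green Microtubule Cytoskeleton Dye, MitoTracker Red and Annexin V Alexa Fluor 680. After compound addition they were imaged on a CQ1 microscope at 37°C and 5% CO2, and CellPathfinder machine-learning gating sorted them into Hoechst high-intensity objects or normal cells, with normal cells further split into healthy, pyknosed or fragmented nuclei and pyknosed cells into mitotic or apoptotic. Tubulin, mitochondrial-mass and membrane-permeability phenotypes are given as per cents of cells with healthy nuclei.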

[1] = 12 h, 1 µM, compound concentration 1 uM, replicate 1
[2] = 12 h, 1 µM, compound concentration 1 uM, replicate 2
[3] = 12 h, 10 µM, compound concentration 10 uM, replicate 1
[4] = 12 h, 10 µM, compound concentration 10 uM, replicate 2
[5] = 24 h, 1 µM, compound concentration 1 uM, replicate 1
[6] = 24 h, 1 µM, compound concentration 1 uM, replicate 2
[7] = 24 h, 10 µM, compound concentration 10 uM, replicate 1
[8] = 24 h, 10 µM, compound concentration 10 uM, replicate 2
[9] = 48 h, 1 µM, compound concentration 1 uM, replicate 1
[10] = 48 h, 1 µM, compound concentration 1 uM, replicate 2
[11] = 48 h, 10 µM, compound concentration 10 uM, replicate 1
[12] = 48 h, 10 µM, compound concentration 10 uM, replicate 2

Nc1c(C(=O)NCc2ccc(C(=O)NCCCC3CCCCC3)cc2)cnn1-c1ccccc1 [SR-318]
Population Apoptotic (%) [1]: 63% and 53% and 61% | Population Fragmented Nuclei (%) [1]: 20% and 26% | Population Healthy Nuclei (%) [1]: 41% and 34% | Population Hoechst High Intensity Objects (%) [1]: 10% and 11% | Population Membrane Permeable-Phenotype (%) [1]: 34% and 21% and 18% | Population Mitochondria Different-Phenotype (%) [1]: 6% and 7% and 9% | Population Mitotic Cells (%) [1]: 36% and 46% and 38% | Population Normal (%) [1]: 89% and 88% | Population Pyknosed Nuclei (%) [1]: 38% and 44% | Population Tubulin-Different-Phenotype (%) [1]: 46% and 39% and 51% | Total Cell Count [1]: 128 and 123 and 142 | Population Fragmented Nuclei (%) [2]: 9% and 5% and 3% | Population Healthy Nuclei (%) [2]: 83% and 75% and 91% | Population Membrane Permeable-Phenotype (%) [2]: 6% and 5% | Population Mitochondria Different-Phenotype (%) [2]: 8% | Population Mitotic Cells (%) [2]: 50% and 87% and 100% | Population Normal (%) [2]: 95% and 73% and 96% | Population Tubulin-Different-Phenotype (%) [2]: 19% and 25% and 11% | Total Cell Count [2]: 63 and 91 and 118 | Population Apoptotic (%) [3]: 65% and 54% and 56% | Population Fragmented Nuclei (%) [3]: 20% and 24% and 14% | Population Healthy Nuclei (%) [3]: 29% and 33% and 37% | Population Hoechst High Intensity Objects (%) [3]: 8% and 10% and 20% | Population Mitochondria Different-Phenotype (%) [3]: 24% and 47% and 43% | Population Mitotic Cells (%) [3]: 34% and 45% and 43% | Population Normal (%) [3]: 91% and 89% and 79% | Population Pyknosed Nuclei (%) [3]: 50% and 42% and 47% | Population Tubulin-Different-Phenotype (%) [3]: 88% and 76% and 85% | Total Cell Count [3]: 94 and 140 and 136 | Population Apoptotic (%) [4]: 45% and 22% and 33% | Population Fragmented Nuclei (%) [4]: 17% and 15% and 12% | Population Healthy Nuclei (%) [4]: 69% and 58% and 72% | Population Mitochondria Different-Phenotype (%) [4]: 55% and 51% and 60% | Population Mitotic Cells (%) [4]: 54% and 77% and 66% | Population Normal (%) [4]: 92% and 98% | Population Pyknosed Nuclei (%) [4]: 13% and 25% and 15% | Population Tubulin-Different-Phenotype (%) [4]: 50% and 56% and 67% | Total Cell Count [4]: 71 and 90 and 91 | Population Apoptotic (%) [5]: 44% and 58% and 55% | Population Fragmented Nuclei (%) [5]: 17% and 19% and 22% | Population Healthy Nuclei (%) [5]: 46% and 43% and 44% | Population Hoechst High Intensity Objects (%) [5]: 8% and 6% and 10% | Population Membrane Permeable-Phenotype (%) [5]: 34% and 25% and 33% | Population Mitochondria Different-Phenotype (%) [5]: 6% and 4% and 12% | Population Mitotic Cells (%) [5]: 55% and 41% and 44% | Population Normal (%) [5]: 91% and 93% and 89% | Population Pyknosed Nuclei (%) [5]: 36% and 33% | Population Tubulin-Different-Phenotype (%) [5]: 44% and 31% and 60% | Total Cell Count [5]: 137 and 115 and 142 | Population Apoptotic (%) [6]: 25% | Population Fragmented Nuclei (%) [6]: 6% and 3% and 4% | Population Healthy Nuclei (%) [6]: 80% and 84% and 75% | Population Membrane Permeable-Phenotype (%) [6]: 8% and 5% | Population Mitochondria Different-Phenotype (%) [6]: 13% and 7% | Population Mitotic Cells (%) [6]: 75% | Population Normal (%) [6]: 94% and 97% and 77% | Population Pyknosed Nuclei (%) [6]: 13% and 11% and 19% | Population Tubulin-Different-Phenotype (%) [6]: 22% and 14% and 23% | Total Cell Count [6]: 67 and 130 and 97 | Population Apoptotic (%) [7]: 66% and 45% and 56% | Population Fragmented Nuclei (%) [7]: 15% and 18% and 29% | Population Healthy Nuclei (%) [7]: 43% and 47% and 39% | Population Hoechst High Intensity Objects (%) [7]: 16% and 12% and 11% | Population Mitochondria Different-Phenotype (%) [7]: 31% and 48% and 42% | Population Mitotic Cells (%) [7]: 33% and 54% and 43% | Population Normal (%) [7]: 83% and 87% and 88% | Population Pyknosed Nuclei (%) [7]: 40% and 33% and 30% | Population Tubulin-Different-Phenotype (%) [7]: 76% and 87% and 86% | Total Cell Count [7]: 105 and 118 and 143 | Population Apoptotic (%) [8]: 28% and 44% and 46% | Population Fragmented Nuclei (%) [8]: 13% and 17% and 14% | Population Healthy Nuclei (%) [8]: 65% and 62% and 66% | Population Membrane Permeable-Phenotype (%) [8]: 9% and 7% and 3% | Population Mitochondria Different-Phenotype (%) [8]: 58% and 57% and 66% | Population Mitotic Cells (%) [8]: 71% and 55% and 53% | Population Normal (%) [8]: 98% and 92% | Population Pyknosed Nuclei (%) [8]: 21% and 20% and 18% | Population Tubulin-Different-Phenotype (%) [8]: 41% and 30% and 61% | Total Cell Count [8]: 104 and 67 and 97 | Population Apoptotic (%) [9]: 73% and 50% and 47% | Population Fragmented Nuclei (%) [9]: 32% and 28% and 24% | Population Healthy Nuclei (%) [9]: 43% and 48% and 60% | Population Hoechst High Intensity Objects (%) [9]: 14% and 12% | Population Membrane Permeable-Phenotype (%) [9]: 22% and 21% and 16% | Population Mitochondria Different-Phenotype (%) [9]: 2% and 7% | Population Mitotic Cells (%) [9]: 26% and 50% and 52% | Population Normal (%) [9]: 85% and 87% | Population Pyknosed Nuclei (%) [9]: 24% and 22% and 15% | Population Tubulin-Different-Phenotype (%) [9]: 20% and 37% and 36% | Total Cell Count [9]: 109 and 153 and 141 | Population Apoptotic (%) [10]: 100% and 83% | Population Fragmented Nuclei (%) [10]: 22% and 27% and 14% | Population Healthy Nuclei (%) [10]: 73% and 71% and 81% | Population Hoechst High Intensity Objects (%) [10]: 16% and 13% and 11% | Population Membrane Permeable-Phenotype (%) [10]: 18% and 13% | Population Mitochondria Different-Phenotype (%) [10]: 5% and 4% | Population Mitotic Cells (%) [10]: 0% and 16% | Population Normal (%) [10]: 83% and 86% and 88% | Population Tubulin-Different-Phenotype (%) [10]: 28% and 40% and 26% | Total Cell Count [10]: 116 and 115 and 159 | Population Apoptotic (%) [11]: 71% and 75% and 64% | Population Fragmented Nuclei (%) [11]: 36% and 33% | Population Healthy Nuclei (%) [11]: 43% and 45% and 41% | Population Hoechst High Intensity Objects (%) [11]: 20% and 19% and 17% | Population Membrane Permeable-Phenotype (%) [11]: 12% and 4% and 3% | Population Mitochondria Different-Phenotype (%) [11]: 40% and 45% and 36% | Population Mitotic Cells (%) [11]: 28% and 25% and 35% | Population Normal (%) [11]: 79% and 80% and 82% | Population Pyknosed Nuclei (%) [11]: 19% and 21% and 25% | Population Tubulin-Different-Phenotype (%) [11]: 81% and 83% and 82% | Total Cell Count [11]: 92 and 116 and 150 | Population Fragmented Nuclei (%) [12]: 28% and 31% and 23% | Population Healthy Nuclei (%) [12]: 66% and 63% and 71% | Population Hoechst High Intensity Objects (%) [12]: 9% and 3% | Population Membrane Permeable-Phenotype (%) [12]: 9% and 6% | Population Mitochondria Different-Phenotype (%) [12]: 13% and 23% and 16% | Population Mitotic Cells (%) [12]: 83% and 50% and 85% | Population Normal (%) [12]: 90% and 96% | Population Pyknosed Nuclei (%) [12]: 5% and 4% | Population Tubulin-Different-Phenotype (%) [12]: 68% and 86% | Total Cell Count [12]: 121 and 148 and 157
